Test results taken from the EternaBench riboswitch data.

System: MS2 coat protein
Experiment: apparent Kd, MS2 coat protein; higher = weaker binding; RNA-MaP array; FMN 200 µM where present
Summary of the method: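 SNAP-549-labelled MS2 coat protein, doubled from 0.7 or 1.5 nM to 3 µM, was titrated over designs transcribed by stalled E. coli RNA polymerase on Illumina sequencing-chip clusters. Titrations were run without and then with constant ligand in 100 mM Tris-HCl pH 7.5, 80 mM KCl, 4 mM MgCl2, BSA, DTT, yeast tRNA and Tween-20. The apparent Kd is the median of filtered per-cluster fits to green signal normalised to red-channel RNA signal and control-cluster median Fmax.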

[1] = designed as: OFF switch for flavin mononucleotide, no ligand
[2] = ligand present: flavin mononucleotide, designed as: OFF switch for flavin mononucleotide
[3] = ligand present: flavin mononucleotide, designed as: ON switch for flavin mononucleotide
[4] = designed as: ON switch for flavin mononucleotide, no ligand

GACUUGUUAGGAUAUCUUACAUUUGCAUCAUAGUAACCUUUGGAGAAGGGACAUGAGGAUCACCCAUGUUUGGU
apparent Kd [1]: 62.3 nM
apparent Kd [2]: 53.5 nM

GCGAAUUAGUGAGGAUAUACAUAAUUUAUAACUGUAGAAGGCACAAUCCUCAAGACAUGAGGAUCACCCAUGUGGUAUUACGCU
apparent Kd [1]: 151 nM
apparent Kd [2]: 911 nM

UUUCCACAUGAGGAUCACCCAUGUCAGGAUAUUAGAUCUAUUUAUACAUAUAAUUAUUUAAGAAGGGACACUAA
apparent Kd [1]: 18.1 nM
apparent Kd [2]: 16.9 nM

CCAUGGCAUGUAGGAUAUGUCUGACAAAGUCAGACAGAAGGACAUGAGGAUCACCCAUGUAAACCGAAAGGAACAUAGCCAUGG
apparent Kd [1]: 6.54 nM
apparent Kd [2]: 7.3 nM

UUAAAUCAUGUAGGAUAUGCAUGGCGAAGCUACGCAGAAGGACAUGAGGAUCACCCAUGUUAUAGGUACCCAGUUCGGUGCCAA
apparent Kd [1]: 115 nM
apparent Kd [2]: 200 nM

AAAACGUGAGGAUAUCCAAUAUAUGACAUGAGGAUCACCCAUGUUUCCACUCGUACCUCCGGAGAAGGCACAAUUU
apparent Kd [1]: 51.2 nM
apparent Kd [2]: 41.7 nM

GCGUGGUUCUAGAAGGUGCUAGCGAUAAGCUAGCAAGGAUAUAGACAUGAGGAUCACCCAUGUCUAUGUGAAAUAGACACACGC
apparent Kd [1]: 4.75 nM
apparent Kd [2]: 4.62 nM

AAUAUAAAGAGCUGGAACCUAAUAACAUGAGGAUCACCCAUGUAGGAUAUCAGCACGAUAAGUGCUGAGAAGGACAUCCAGCUC
apparent Kd [1]: 14.7 nM
apparent Kd [2]: 14.8 nM

GUCAGCUCGUGAGGAUAUACAACACUGCUUCUGCAGUGUAUUAAGAUCACAUGAGGAUCACCCAUGUAGAAGGCACGAGCUGAU
apparent Kd [1]: 12.8 nM
apparent Kd [2]: 234 nM

AAAUUGGUAGAGGAUAUCGGAUAGGAUUUAUUGCGAGAAGGCUGCACAUGAGGAUCACCCAUGUUCUGUUGGGA
apparent Kd [1]: 201 nM
apparent Kd [2]: 280 nM

UGUGUGAGACAGGAUAUGCCGGAUAUAUUACUGGUAGAAGGGUCUACAUGAGGAUCACCCAUGUGGCCGGCCGG
apparent Kd [1]: 18 nM
apparent Kd [2]: 29.1 nM

GUGUACAGAGGAUAUACAUGAGCUAGGAAACUAGCAAACUCACAUGAGGAUCACCCAUGUAGAAGGCUGUACAC
apparent Kd [1]: 264 nM
apparent Kd [2]: 54.7 nM

GUUUUCGCAUGAGGAUAUGCUCGCAUUUUAAGAGCAGAAGGUAUGUCUUUAGACAUGAGGAUCACCCAUGUAUUUAUCAUUGAA
apparent Kd [3]: 28.2 nM

UGUCGGAGCAGAGGAUAUUACAUGAGGAUCACCCAUGUAUGAACCAAUAGCUGUAAACAGCAAUGUAAGAAGGCUGCUCCGACA
apparent Kd [1]: 12.7 nM
apparent Kd [2]: 191 nM

GUAAAUCAUGUAGGAUAUGCAUGGCGAAGCUACGCAGAAGGACAUGAGGAUCACCCAUGUUCUAGCGUCUGAGUUCAGAUGCAA
apparent Kd [1]: 19.3 nM
apparent Kd [2]: 45.9 nM

GACACUAUGUUUGUCAGAUAGAGAGAGGAUAUGGCUCAUGAGACAUGAGGAUCACCCAUGUAUAAUCAGAAGGCUCGAGUACGA
apparent Kd [4]: 11.5 nM
apparent Kd [3]: 9.17 nM

CCUAUACAUGAGGAUCACCCAUGUCAGGAUAUAGAAAGCCGCGGAAUAGGACACGGCACUAGAAGGGACUGGCU
apparent Kd [1]: 29.7 nM
apparent Kd [2]: 36.1 nM

CUUAUGUGAGGAUAUGUACAGAAAAAAAAGGGUGUAACUGUACAGAAGGCACAUGAGGAUCACCCAUGUGCAUU
apparent Kd [1]: 60.8 nM
apparent Kd [2]: 50.4 nM

ACAUUCUUUCGAGGAUAUCGGUGAUUAAUUUUACGAGAAGGCGAUUUAAGAUAUAAUAUUUUAGACAUGAGGAUCACCCAUGUA
apparent Kd [4]: 26.1 nM
apparent Kd [3]: 24.1 nM

GCCUUAUCUGUCAGGAUAUACAAUAAUUUUUUUUUGUAGAAGGGACAUGAGGAUCACCCAUGUACAUUACAUUG
apparent Kd [1]: 40 nM
apparent Kd [2]: 201 nM

UAAGUCUAAUGAGGAUAUCGUUAUCAAAGAUAAUGAGAAGGCAUACAAUCAUGAGGACAUGAGGAUCACCCAUGUUGUGACCAU
apparent Kd [4]: 40.9 nM
apparent Kd [3]: 17.6 nM

GUACCUUAUGAGAAGGCGAUCAUAAAACAUGAUCGAGGAUAUCAUGUAAACAUGAGGAUCACCCAUGUAUGGGUAUUAUGGUAC
apparent Kd [4]: 68.7 nM
apparent Kd [3]: 17.5 nM

GGAUAGGACAGAGGAUAUACGCGCUAGAGAUACUAGCAAAAUUUCCUCACAUGAGGAUCACCCAUGUAGAAGGCUGUCCUAUCG
apparent Kd [1]: 20.1 nM
apparent Kd [2]: 580 nM

AAACCGUGUGGAGGAUAUGCAGUUGAGGUGAGGCGGCAGCUCUAUACGACAGCAGAAGGCCACAUGAGGAUCACCCAUGUAGGU
apparent Kd [1]: 107 nM
apparent Kd [2]: 326 nM

GCUUUAUUGGUCAGGAUAUACAUUUGUUACUCUUUGUAGAAGGGACAUGAGGAUCACCCAUGUACAUUACAUUC
apparent Kd [1]: 23.2 nM
apparent Kd [2]: 24.3 nM

ACCAUUUACUAAUUAUCUAUACAUGAGGAUCACCCAUGUUAAGAGGAUAUCAUCGUUCGCCGCGAUGAGAAGGCUUAGCAUUCG
apparent Kd [1]: 48.8 nM
apparent Kd [2]: 154 nM

CCUAAGGACACAGGAUAUAGCGUGGUGGCUGUGCUCCAACGGCGAGCGGCGCUAGAAGGGUGACCACAUGAGGAUCACCCAUGU
apparent Kd [4]: 665 nM
apparent Kd [3]: 177 nM

CGAGUUUUUGAGAAGGCAUAUUAUAUUAUACCACAUGUUUACAUGAGGAUCACCCAUGUUUCCUAUGAGGAUAUCAGAAUGUCG
apparent Kd [1]: 9.34 nM
apparent Kd [2]: 7.33 nM

GGUCAACAUGAGGAUCACCCAUGUAAGCCAAGGCAAGGAUAUGGGUAUAGGGUACUAGGGUUAGAAGGUGCCAAUA
apparent Kd [4]: 144 nM
apparent Kd [3]: 182 nM

AAGGCCUAUUCCAGGACUAUCGUACUAGAAGGGUGACCUGACAUGAGGAUCACCCAUGUACGGGCACAGGAUAUAGAUGAAAGG
apparent Kd [4]: 50.1 nM
apparent Kd [3]: 11.3 nM

UAAAAGACUAGUAUGGUAACGAUCACAUGAGGAUCACCCAUGUAGGAUAUGAGCAGAAAAUCUGCUCAGAAGGACAUGCUAGUC
apparent Kd [1]: 5.8 nM
apparent Kd [2]: 9.08 nM

CCACGGUAUGUAGGAUAUGCAUAGCAUUGCUAUGCAGAAGGACAUGAGGAUCACCCAUGUAUGUAUUCCAUACUAAUCCCGUGG
apparent Kd [1]: 5.5 nM
apparent Kd [2]: 5.69 nM

AGUAACAUGCUCAACAUGAGGAUCACCCAUGUACUCUCUUGUAAGGAUAUACAAUCGUAUUGAUAGUAGAAGGUACCAAUUAAG
apparent Kd [4]: 52.7 nM
apparent Kd [3]: 51.9 nM

UGAACUAUGUAGAAGGCCCGCAUGAAAAUGACGGGAGGAUAUACAUGAGGAUCACCCAUGUGAAGAGCAAGAGGGUUUAACAGA
apparent Kd [1]: 282 nM
apparent Kd [2]: 163 nM

AUAUAGAUGGUCAGGAUAUGCUAGUGGUAACAGUAGCAGAAGGGACAUGAGGAUCACCCAUGUGGAUACUGCUC
apparent Kd [1]: 23.9 nM
apparent Kd [2]: 93.6 nM

ACAUGAGGAUCACCCAUGUUGAUAGUAGAAGGGACAGAGAAGAAGAAACAUGAGGAUCACCCAUGUCAGGAUAUGCGAAUUGGA
apparent Kd [4]: 36.4 nM
apparent Kd [3]: 33.6 nM

UUGGACGUCGUAGGAUCUGUAGGAUAUUCCUACAUGAGGAUCACCCAUGUUGACAUGGAAGAAGGACAGAAGGACGAUGUCCAU
apparent Kd [4]: 6.35 nM
apparent Kd [3]: 3.7 nM

ACUGGUCGAGGAUAUGCAUUCGUGCUUCGGCACGUAAGGUCACAUGAGGAUCACCCAUGUAGAAGGCGACCAGU
apparent Kd [1]: 18.2 nM
apparent Kd [2]: 36.9 nM

UUUUAGUGAGGAUAUGUGGCUUCGAUCGUGAGAUCGAGGCUACAGAAGGCACAUGAGGAUCACCCAUGUUCCUG
apparent Kd [1]: 15.7 nM
apparent Kd [2]: 55.7 nM

CCAGGCUGUGUGAGGAUAUGCUGGUCCUUGGAUCAGCAGAAGGCACAUGAGGAUCACCCAUGUGAAAAGCUUGG
apparent Kd [1]: 17.4 nM
apparent Kd [2]: 57.6 nM

GAUCCUUCUGUUAGGAUAUGCUUUGGGCUUCCGCAGCAGAAGGAACAUGAGGAUCACCCAUGUCCAAUACCAUC
apparent Kd [1]: 42.6 nM
apparent Kd [2]: 41.8 nM

GGUCGGAAUUUCGACGGCCUGAGGGAGGAUAUACAAGGCCGGCGUCGCACAUGAGGAUCACCCAUGUAGAAGGCCCAAGGCCUG
apparent Kd [1]: 6 nM
apparent Kd [2]: 7.2 nM

GGUAGACAUGAGGAUCACCCAUGUGAGGAUAUCGUCAUAGAUGCAAAAGCAUCUAUGACGAGAAGGUACAUGCC
apparent Kd [1]: 33.1 nM
apparent Kd [2]: 34.3 nM

AACAUGAGGAUCACCCAUGUCCCACCAGAAGGCUGGCGGUGGUGGUAAAGGCCACGACAAAUAACAGAGGAUAUGGUGAAUGCA
apparent Kd [4]: 84.6 nM
apparent Kd [3]: 18.8 nM

GCUAAUUAGUGAGGAUAUACAUAAUUUAUUACUGUAGAAGGCACAAACCUCAAGACAUGAGGAUCACCCAUGUGGUAUUUAAGC
apparent Kd [1]: 151 nM
apparent Kd [2]: 394 nM

CGCAUUCCGUAGAAGGGUGACAUGAGGAUCACCCAUGUGCGAGCCGAGGGAGUCAGCGGCUCGCCACAGGAUAUACGGAGCACG
apparent Kd [4]: 87.3 nM
apparent Kd [3]: 84.8 nM

GGAUAGGACAGAGGAUAUACCGAUAGGAGAUACUAUCGACUAUUCCUCACAUGAGGAUCACCCAUGUAGAAGGCUGUCCUAUCG
apparent Kd [1]: 16.9 nM
apparent Kd [2]: 58.1 nM

UCCGGACAUGAGGAUCACCCAUGUCAGGAUAUACCCGAGGCAGCGAACUCGCUAGCCAGUAGAAGGGACAUGGU
apparent Kd [1]: 19.8 nM
apparent Kd [2]: 20.8 nM
